According to ChEMBL document CHEMBL1125374, “Novel anticancer prodrugs of butyric acid. 2” (J Med Chem, 1992):
One block for each molecule: values may come before it.

How the values were obtained:
[1] = Lethal dose was determined; format: toxicity; conditions: mouse
In short: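 Acute toxicity in male and female BALB/c mice (3 experiments) and C57Bl mice (2 experiments), 6-8 weeks old, weighing 20 ± 0.5 g, in groups of 10. Each mouse got a single injection of 0.125-2.5 g/kg in propylene glycol, and LD50 was taken from mortality.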

[2] = tested on: HL-60; assay: Concentration required for 50% proliferation inhibition of human promyelocytic HL-60 cell line; format: functional, cell-based
In short: (§1)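 Cells grown in RPMI with 10% fetal calf serum and 2 mM glutamine at 37 °C, 5% CO2. HL-60 (human promyelocytic) and WEHI (murine myelomonocytic) cells exposed to a titration of compound for 24 h. [3H]thymidine pulsed at 1 µCi/well during the last 14 h. Acid-insoluble counts collected on glass-fibre filters. IC50 taken from percent incorporation vs log concentration. At least two independent experiments.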

[3] = tested on: B16-F10; assay: Effect on metastases of B16F10.9 melanoma cells (intravenously injected) in C57BL/6 mice was observed after administration of 100 mg/kg dose; conditions: route intraperitoneal
[4] = tested on: B16-F10; assay: Effect on metastases of B16F10.9 melanoma cells (intraperitoneally implanted) in B6C3F1/OLAC/HSD mice was observed after administration of 50 mg/kg dose; format: functional, Mus musculus; conditions: route intraperitoneal
[5] = tested on: B16-F10; assay: Effect on metastases of B16F10.9 melanoma cells (intravenously injected) in C57BL/6 mice was observed after administration of 12.5 mg/kg; conditions: route intraperitoneal
[6] = tested on: B16-F10; assay: Effect on metastases of B16F10.9 melanoma cells (intravenously inoculated) in C57BL/6 mice was observed after administration of 12.5 mg/kg dose; conditions: route intravenous
[7] = tested on: B16-F10; assay: Effect on metastases of B16F10.9 melanoma cells (intravenously injected) in C57BL/6 mice was observed after administration of 25 mg/kg dose; conditions: route intraperitoneal
[8] = tested on: WEHI; assay: Concentration required for 50% proliferation inhibition of myelomonocytic WEHI cell line; format: functional, cell-based; conditions: Mus musculus; in short: as §1
[9] = tested on: B16-F10; assay: Effect on metastases of B16F10.9 melanoma cells (intravenously injected) in C57BL/6 mice was observed after administration of 25 mg/kg dose; conditions: route intraperitoneal; remark: listed apart in the source
[10] = tested on: B16-F10; assay: Effect on appearance of B16F10.9 colonies in semisolid agar; format: functional, cell-based; conditions: Mus musculus
In short: (§2)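 B16F10.9 cells (10^3) plated in the upper layer of a 0.6 mL RPMI soft-agar bilayer. Lower layer: conditioned medium 40, FCS 10, horse serum 15, agar 0.5 (% v/v). Upper layer: FCS 20, horse serum 20, agar 0.36. Compound added to the upper layer. Aggregates of more than 20 cells scored as colonies by inverted microscope after 7 days.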

[11] = tested on: B16-F10; assay: Effect on metastases of B16F10.9 melanoma cells (intravenously injected) in C57BL/6 mice was observed after administration of 100 mg/kg dose; conditions: route intraperitoneal; remark: listed apart in the source
[12] = tested on: B16-F10; assay: Effect on metastases of B16F10.9 melanoma cells (intravenously injected) was observed after administration of 50 mg/kg dose; conditions: route intraperitoneal
[13] = tested on: B16-F10; assay: Inhibitory activity on growth of B16F10.9 melanoma cell line; format: functional, cell-based; conditions: Mus musculus
In short: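 B16F10.9 melanoma cells (4 x 10^4) seeded in 35-mm dishes in RPMI/10% FCS at 37 °C, 5% CO2. Compound added 6 h after seeding. On day 4 cells detached in PBS with 1 mM EDTA and counted electronically. IC50 read from viable cell number vs log concentration.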

[14] = tested on: B16-F10; assay: Effect on appearance of B16F10.9 colonies in semisolid agar at 1 mM; format: functional, Mus musculus; in short: as §2

Compound: CCCC(=O)OCOC(=O)C(C)(C)C [AN-9]
LD50 [1]: 1360 mg/kg
IC50 [2]: 49.5 µM
No. of lung lesions [3]: 140
No. of lung lesions [4]: 66.6
No. of lung lesions [5]: 97.89
Lung weight [6]: 0.1571 g
Lung weight [7]: 0.135 g
IC50 [8]: 75 µM
No. of lung lesions [9]: 72.38
IC50 [10]: 60 µM
Lung weight [11]: 0.269 g
Lung weight [12]: 0.0929 g
IC50 [13]: 82 µM

IC50 [2]: 1520 µM
IC50 [13]: 933 µM
Compound: CCCC(=O)O [BUTYRIC ACID]
Decrease [14]: 22%
IC50 [8]: 850 µM

Compound: O=P1(N(CCCl)CCCl)NCCCO1 (stereo not drawn) [CYCLOPHOSPHAMIDE ANHYDROUS]
No. of lung lesions [4]: 56.38
